Values joined by “and” are separate entries in the source; they are usually repeats but may differ in a detail not shown here. Identical values can stand only once. Like-named read-outs stand apart in the source and are kept apart here.
Tests used:
[1] = therapeutic dose 400 mg twice daily, cited from earlier work
[2] = type: in vivo, human (healthy subjects); conditions: for Maximum increase of serum creatinine concentration from baseline: at 24 hours
In short: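 Blood was drawn from healthy subjects at 0, 2, 4, 8, 24, 48 and 72 h after the day-1 single fasted oral dose: 200 mg in the inhibition cohort, 400 mg in the induction cohort. Creatinine and cystatin C were measured in each sample. Change from baseline was summarized descriptively by time point.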

[3] = Capmatinib/CMN288 pharmacokinetics, inhibition cohort; type: in vivo, human (healthy subjects); conditions: for AUCinf geometric mean ratio (90%CI) / AUClast geometric mean ratio (90%CI) / Cmax geometric mean ratio (90%CI): itraconazole + capmatinib 200 mg / capmatinib alone
In short: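 Inhibition cohort of healthy subjects (n = 27): a single fasted oral 200 mg dose on day 1, then a 4-day washout. Itraconazole 200 mg was given daily on days 5–14, and 200 mg test compound was dosed 1 h after the sixth itraconazole dose (day 10). Plasma was sampled serially to 96 h after each dose and assayed by validated LC-MS/MS (LLOQ ≈1.0 ng/mL). Test/reference ratios are antilogged point estimates with 2-sided 90%CIs.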

[4] = Capmatinib/CMN288 pharmacokinetics, induction cohort; type: in vivo, human (healthy subjects); conditions: for AUC(0-inf): AUCinf; for AUC(0-t): AUClast; for AUCinf geometric mean ratio (90%CI) / AUClast geometric mean ratio (90%CI) / Cmax geometric mean ratio (90%CI): rifampicin + capmatinib 400 mg / capmatinib alone
In short: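 Healthy subjects (induction cohort, n = 26) received a single fasted oral 400 mg dose on day 1, then a 4-day washout. Rifampicin 600 mg was given daily on days 5–13, with 400 mg test compound coadministered with the sixth dose on day 10. Serial plasma was drawn to 72 h after each dose and frozen <–70°C. Parent and metabolite were measured by validated LC-MS/MS (LLOQ ≈1.0 ng/mL). Ratios are antilogged 90%CIs.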

[5] = healthy subjects, used for sample size; cited from earlier work
[6] = test system: OATP1B3; conditions: cited from earlier work
[7] = test system: OATP1B1; conditions: cited from earlier work
[8] = test system: MATE2K; conditions: read-out: Ki, MATE2K inhibition; in vitro; ref Novartis data on file; cited from earlier work
[9] = test system: MATE1; conditions: read-out: Ki, MATE1 inhibition; in vitro; ref Novartis data on file; cited from earlier work
[10] = Safety assessment; type: in vivo, human (healthy subjects)
[11] = single dose 200 mg capmatinib, inhibition cohort
[12] = single dose 400 mg capmatinib, induction cohort
[13] = capmatinib + itraconazole compared to capmatinib alone
[14] = inhibition cohort, healthy subjects, single oral capmatinib 200 mg + itraconazole 200 mg/day, plasma
[15] = inhibition cohort, healthy subjects, single oral capmatinib 200 mg alone, plasma
[16] = capmatinib + rifampicin compared to capmatinib alone
[17] = human, plasma, po, adjusted geometric mean, induction cohort, healthy subjects, single oral capmatinib 400 mg + rifampicin 600 mg/day, plasma
[18] = human, plasma, po, geometric mean (geometric CV%), induction cohort, healthy subjects, single oral capmatinib 400 mg + rifampicin 600 mg/day, plasma
[19] = human, plasma, po, mean (CV%), induction cohort, healthy subjects, single oral capmatinib 400 mg + rifampicin 600 mg/day, plasma
[20] = induction cohort, healthy subjects, single oral capmatinib 400 mg + rifampicin 600 mg/day, plasma
[21] = induction cohort, healthy subjects, single oral capmatinib 400 mg alone, plasma
[22] = induction cohort N=26 (capmatinib 400 mg, rifampicin 600 mg/day)
[23] = inhibition cohort N=27 (capmatinib 200 mg, itraconazole 200 mg/day)

## CNC(=O)c1ccc(-c2cnc3ncc(Cc4ccc5ncccc5c4)n3n2)cc1F [Capmatinib]
[1]; read-out: Steady-state Cmax, total
  Cmax: 11.6 µM
[1]; unbound
  Steady-state Cmax, unbound: 0.464 µM
[2]; after a single dose of capmatinib, 3-day monitoring
  Change in serum creatinine: transient increase
[2]; [11]
  Time at which serum creatinine returned to baseline: 48 h
  Maximum increase of serum creatinine concentration from baseline: 21%
[2]; [12]
  Time at which serum creatinine returned to baseline: 72 h
  Maximum increase of serum creatinine concentration from baseline: 27.3%
[2]; single dose capmatinib 200 or 400 mg, both cohorts, 3-day monitoring
  Change in serum cystatin C concentration: no change
[3]; [13]
  Increase of geometric mean AUCinf with itraconazole: 42%
  Increase of geometric mean AUClast with itraconazole: 41%
[3]; human, plasma, po, 200 mg
  AUC(0-t): 5430 ng·h/mL
[3]; human, plasma, po, AUCinf, geometric mean (geometric CV%), inhibition cohort, healthy subjects, single oral capmatinib 200 mg + itraconazole 200 mg/day, plasma
  AUC(0-inf): 7450 ng·h/mL
[3]; human, plasma, po, adjusted geometric mean, inhibition cohort, healthy subjects, single oral capmatinib 200 mg + itraconazole 200 mg/day, plasma
  Cmax: 1300 ng/mL
[3]; human, plasma, po, geometric mean (geometric CV%), inhibition cohort, healthy subjects, single oral capmatinib 200 mg + itraconazole 200 mg/day, plasma
  Cmax: 1290 ng/mL
[3]; human, plasma, po, mean (CV%), inhibition cohort, healthy subjects, single oral capmatinib 200 mg + itraconazole 200 mg/day, plasma
  Cmax: 1410 ng/mL
[3]; [14]
  AUCinf, adjusted geometric mean: 7360 ng·h/mL
  AUCinf, mean (CV%): 7680 (24.3) ng · h/mL
  AUClast, adjusted geometric mean: 7340 ng·h/mL
  AUClast, mean (CV%): 7660 (24.5) ng · h/mL
  CL/F, geometric mean (geometric CV%): 26.8 (26.4) L/h
  CL/F, mean (CV%): 27.8 (28.1) L/h
  t1/2, geometric mean (geometric CV%): 6.05 (31.3) h
  t1/2, mean (CV%): 6.34 (32.8) h
  tmax, median (range): 2.00 (0.495–4.01) h
[3]; [15]
  AUCinf, geometric mean (geometric CV%): 5280 (30.6) ng · h/mL
  AUClast, adjusted geometric mean: 5220 ng·h/mL
  AUClast, geometric mean (geometric CV%): 5220 (30.6) ng · h/mL
  CL/F, geometric mean (geometric CV%): 37.9 (30.6) L/h
  CL/F, mean (CV%): 39.6 (33.4) L/h
  Cmax, adjusted geometric mean: 1260 ng/mL
  Cmax, geometric mean (geometric CV%): 1260 (46.9) ng/mL
  Cmax, mean (CV%): 1380 (40.4) ng/mL
  Tmax, median: 1.00 h
  tmax, median (range): 1.00 (0.505–4.00) h
[3]
  AUCinf geometric mean ratio (90%CI): 1.42 (1.33–1.52)
  AUClast geometric mean ratio (90%CI): 1.41 (1.29–1.53)
  Cmax geometric mean ratio (90%CI): 1.03 (0.866–1.22)
[3]; listed as capmatinib
  AUCinf geometric mean ratio (90%CI): 1.42
  AUClast geometric mean ratio (90%CI): 1.41
  Cmax geometric mean ratio (90%CI): 1.03
[3]; itraconazole + capmatinib 200 mg vs capmatinib alone
  Tmax median difference (minimum to maximum differences): 0.489 (–3.02 to 3.00) h
[4]; [16]
  Decrease of geometric mean AUCinf with rifampicin: 66.5% and 67%
  Decrease of geometric mean AUClast with rifampicin: 67.8%
  Decrease of geometric mean Cmax with rifampicin: 55.9% and 55%
[4]; human, plasma, po, 400 mg
  Tmax: 59.6 min
[4]; [17]
  AUC(0-inf): 3850 ng·h/mL
  AUC(0-t): 3720 ng·h/mL
  Cmax: 1350 ng/mL
[4]; [18]
  AUC(0-inf): 3890 ng·h/mL
  AUC(0-t): 3720 ng·h/mL
  Cmax: 1350 ng/mL
[4]; [19]
  AUC(0-inf): 4050 ng·h/mL
  AUC(0-t): 3860 ng·h/mL
[4]; human, plasma, po, t1/2, mean (CV%), induction cohort, healthy subjects, single oral capmatinib 400 mg + rifampicin 600 mg/day, plasma
  half-life: 666 min
[4]; [20]
  CL/F, geometric mean (geometric CV%): 103 (29.4) L/h
  CL/F, mean (CV%): 107 (26.1) L/h
  Cmax, mean (CV%): 1460 (43.4) ng/mL
  t1/2, geometric mean (geometric CV%): 10.3 (40.8) h
  tmax, median (range): 0.994 (0.478–2.00) h
[4]; [21]
  CL/F, geometric mean (geometric CV%): 35.4 (24.3) L/h
  CL/F, mean (CV%): 36.4 (23.7) L/h
  tmax, median (range): 0.994 (0.461–3.00) h
[4]
  AUCinf geometric mean ratio (90%CI): 0.335 (0.300–0.374)
  AUClast geometric mean ratio (90%CI): 0.322 (0.294–0.353)
  Cmax geometric mean ratio (90%CI): 0.441 (0.387–0.502)
[4]; listed as capmatinib
  AUCinf geometric mean ratio (90%CI): 0.335
  AUClast geometric mean ratio (90%CI): 0.322
  Cmax geometric mean ratio (90%CI): 0.441
[5]
  Intrasubject coefficient of variation (CV%) for AUC: 22.8%
  Intrasubject coefficient of variation (CV%) for Cmax: 29.9%
[6]
  Substrate of OATP1B3: not a substrate
[7]
  Substrate of OATP1B1: not a substrate
[8]
  Ki: 290 nM
[9]
  Ki: 280 nM
[10]; either treatment cohort
  Deaths: No deaths were reported
  Serious AEs: No serious AEs were reported
[10]; [22]
  AEs suspected to be related to the study treatment (any grade): 10 subjects
  Discontinued study treatment due to AEs: 1 subjects
[10]; [23]
  AEs suspected to be related to the study treatment (any grade): 13 subjects
  Amylase increased, grade 3: 1 subjects
